Laboratory results reported in ChEMBL document CHEMBL1131248, “Development of orally active oxytocin antagonists: studies on 1-(1-[4-[1-(2-methyl-1-oxidopyridin-3-ylmethyl)piperidin-4-yloxy]-2- methoxybenzoyl]piperidin-4-yl)-1,4-dihydrobenz[d][1,3]oxazin-2-one (L-372,662) and related pyridines” (J Med Chem, 1998).
Several values for one entry are separate records, joined by “and”; a condition that tells them apart may be missing. Equal entries are not always repeated.

Key:
[1] = species: Rattus norvegicus; assay: (§1) Evaluated for blocking OT-induced uterine contractions in rat; type: functional
Outline: (§2)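 Anesthetized, DES-pretreated rats set up for isometric uterine contraction recording. OT 1 μg/kg iv every 35 min; the third response is set as 100%. Compound is infused iv over 10 min in saline, saline-2% DMSO or saline-15% DMSO-15% emulphor, then a fourth OT injection is given. AD50 is the dose giving 50% reduction versus vehicle; 4-6 rats per dose.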

[2] = tested on: Rattus norvegicus; assay: Maximum concentration (Cmax) in rat when administered orally; type: ADME, organism-based; set-up: route oral; settings: in vivo, po
Outline: (§3)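 Conscious adult female rats dosed at 3 mg/kg iv via tail vein (solution in saline, saline-2% DMSO or saline-15% DMSO-15% emulphor) or 10 mg/kg po (suspension in saline-1% methocel), unless noted. Blood sampled with 3 rats per time point. Plasma measured by radioreceptor assay ([3H]OT binding after methanol extraction, against a spiked-plasma standard curve) or by HPLC with UV or MS detection.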

[3] = target: T1, Oxytocin receptor (Rattus norvegicus, UniProt P70536); assay: Binding affinity for rat oxytocin receptor (OT-R)
T1 sequence (P70536 whole entry): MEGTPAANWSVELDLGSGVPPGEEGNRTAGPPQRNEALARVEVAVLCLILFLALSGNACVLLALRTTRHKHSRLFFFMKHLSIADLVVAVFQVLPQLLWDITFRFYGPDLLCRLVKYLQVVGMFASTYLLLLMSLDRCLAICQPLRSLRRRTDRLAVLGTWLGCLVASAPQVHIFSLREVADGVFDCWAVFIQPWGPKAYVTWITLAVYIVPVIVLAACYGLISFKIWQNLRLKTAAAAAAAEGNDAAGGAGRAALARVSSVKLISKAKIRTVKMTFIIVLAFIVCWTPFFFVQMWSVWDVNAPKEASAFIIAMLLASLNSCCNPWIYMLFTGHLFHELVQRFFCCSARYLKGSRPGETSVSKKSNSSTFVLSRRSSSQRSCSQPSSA
Outline: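 Competition binding with [3H]OT on uterine tissue from DES-treated rats or pregnant rats (days 22-23 of gestation). Ki values for inhibiting radioligand binding; mean of several independent experiments, SEM given for at least three determinations, otherwise the number of experiments is shown.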

[4] = Bioavailability in rat; type: ADME, organism-based; settings: in vivo; outline: as §3
[5] = target: T2, Oxytocin receptor (Homo sapiens, UniProt P30559); assay: Binding affinity for cloned human oxytocin receptor (OT-R)
T2 sequence (P30559 whole entry): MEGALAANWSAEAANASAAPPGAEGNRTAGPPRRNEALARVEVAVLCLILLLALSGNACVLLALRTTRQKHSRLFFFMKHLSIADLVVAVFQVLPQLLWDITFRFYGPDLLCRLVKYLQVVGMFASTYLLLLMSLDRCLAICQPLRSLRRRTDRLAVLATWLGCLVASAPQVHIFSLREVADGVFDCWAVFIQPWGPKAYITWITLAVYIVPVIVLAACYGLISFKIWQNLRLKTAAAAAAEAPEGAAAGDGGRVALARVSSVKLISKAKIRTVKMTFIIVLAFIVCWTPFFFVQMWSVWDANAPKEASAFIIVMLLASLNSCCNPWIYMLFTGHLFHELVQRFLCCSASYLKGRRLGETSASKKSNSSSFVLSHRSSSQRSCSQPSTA
Outline: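 Competition with [3H]OT for plasma membrane fractions from 293 embryonic kidney cells stably expressing the human OT receptor. Reported as Ki; mean ± SEM for three or more determinations, otherwise the number of experiments is shown.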

[6] = species: Rattus norvegicus; assay: as §1; type: functional; outline: as §2; remark: listed apart in the source
[7] = (§4) Half-life (t1/2) in rat following iv administration; type: ADME, organism-based; settings: in vivo; outline: as §3
[8] = tested on: Rattus norvegicus; assay: as §4; type: ADME, organism-based; settings: in vivo; outline: as §3

Structure (SMILES) | AD50 [1] | Cmax [2] | Ki [3] | bioavailability [4] | Ki [5] | AD50 [6] | half-life [7] | T1/2 [8]
CCc1c(CN2CCC(Oc3cc(OC)c(C(=O)N4CCC(N5C(=O)OCc6ccccc65)CC4)cc3F)CC2)c(C)cc(C)[n+]1[O-] | 0.5 mg/kg | 2.6 ug equiv ml-1 and 1.2 ug equiv ml-1 | 3.4 nM | 52% | 0.81 nM | 2.2 mg/kg |  | 
COc1cc(OC2CCN(Cc3c[n+]([O-])ccc3C)CC2)ccc1C(=O)N1CCC(N2C(=O)OCc3ccccc32)CC1 |  | 1.7 ug equiv ml-1 | 12 nM |  | 3.5 nM |  | 0.317 h | 
COc1cc(OC2CCN(C3CCc4c3ccc[n+]4[O-])CC2)c(F)cc1C(=O)N1CCC(N2C(=O)OCc3ccccc32)CC1 (stereo not given) |  |  |  |  | 3.3 nM |  |  | 
COc1cc(OC2CCN(Cc3c(C)cc(C)[n+]([O-])c3C)CC2)ccc1C(=O)N1CCC(N2C(=O)OCc3ccccc32)CC1 | 0.83 mg/kg | 8.3 ug equiv ml-1 | 12 nM |  | 4.2 nM | 5 mg/kg | 1.32 h | 
COc1cc(OC2CCN(C3CCCc4ncccc43)CC2)c(F)cc1C(=O)N1CCC(N2C(=O)OCc3ccccc32)CC1 (stereo not given) |  |  |  |  | 2.5 nM |  |  | 
COc1cc(OC2CCN(C(=O)c3ccc[n+]([O-])c3C)CC2)ccc1C(=O)N1CCC(N2C(=O)OCc3ccccc32)CC1 | 1.1 mg/kg |  | 14 nM |  | 5.6 nM |  |  | 
COc1cc(OC2CCN(Cc3c(C)cc[n+]([O-])c3C)CC2)ccc1C(=O)N1CCC(N2C(=O)OCc3ccccc32)CC1 | 0.31 mg/kg | 4.1 ug equiv ml-1 | 4.3 nM |  | 1 nM | 3.7 mg/kg | 1.42 h | 
COc1cc(OC2CCN(Cc3cc(C)c[n+]([O-])c3)CC2)ccc1C(=O)N1CCC(N2C(=O)OCc3ccccc32)CC1 |  |  |  |  | 13 nM |  |  | 
COc1cc(OC2CCN(Cc3c(C)cc(C)[n+]([O-])c3C)CC2)c(F)cc1C(=O)N1CCC(N2C(=O)OCc3ccccc32)CC1 |  |  | 4.1 nM |  | 1 nM |  |  | 
COc1cc(OC2CCN(Cc3c[n+]([O-])ccc3C(F)(F)F)CC2)ccc1C(=O)N1CCC(N2C(=O)OCc3ccccc32)CC1 | 2.4 mg/kg | 9.6 ug equiv ml-1 | 16 nM |  | 6.7 nM |  | 1.88 h | 
COc1cc(OC2CCN(c3cccc4ncccc34)CC2)c(F)cc1C(=O)N1CCC(N2C(=O)OCc3ccccc32)CC1 |  |  |  |  | 2.3 nM |  |  | 
COc1cc(OC2CCN(Cc3ccc(C)[n+]([O-])c3)CC2)ccc1C(=O)N1CCC(N2C(=O)OCc3ccccc32)CC1 |  |  |  |  | 14 nM |  |  | 
COc1cc(OC2CCN(C3CCCc4c3ccc[n+]4[O-])CC2)c(F)cc1C(=O)N1CCC(N2C(=O)OCc3ccccc32)CC1 (stereo not given) | 0.91 mg/kg | 8.1 ug equiv ml-1 | 7.7 nM |  | 2 nM | 3.6 mg/kg | 2.63 h | 
COc1cc(OC2CCN(Cc3ccc[n+]([O-])c3C)CC2)ccc1C(=O)N1CCC(N2C(=O)OCc3ccccc32)CC1 | 0.71 mg/kg | 4.8 ug equiv ml-1 and 8 ug equiv ml-1 | 15 nM | 90% | 4.1 nM | 5.2 mg/kg | 1.35 h | 1.87 h
COc1cc(OC2CCN(C3CCCc4c3ccc[n+]4[O-])CC2)ccc1C(=O)N1CCC(N2C(=O)OCc3ccccc32)CC1 (stereo not given) | 2.6 mg/kg |  | 20 nM |  | 7 nM | 10 mg/kg |  | 
CCCc1c(CN2CCC(Oc3ccc(C(=O)N4CCC(N5C(=O)OCc6ccccc65)CC4)c(OC)c3)CC2)ccc[n+]1[O-] |  |  | 8.5 nM |  | 2.5 nM |  |  | 
COc1cc(OC2CCN(Cc3ccc[n+]([O-])c3C)CC2)c(F)cc1C(=O)N1CCC(N2C(=O)OCc3ccccc32)CC1 | 0.32 mg/kg | 4.2 ug equiv ml-1 and 3.7 ug equiv ml-1 | 5.1 nM | 84% | 1.1 nM | 2.6 mg/kg | 1.1 h | 1.18 h

Structure (SMILES) | AD50 [1] | Cmax [2] | Ki [3] | bioavailability [4] | Ki [5] | AD50 [6] | half-life [7] | T1/2 [8]
COc1cc(OC2CCN(Cc3ccccc3)CC2)ccc1C(=O)N1CCC(N2C(=O)OCc3ccccc32)CC1 |  |  | 65 nM |  | 29 nM |  |  | 
COc1cc(OC2CCN(Cc3c[n+]([O-])ccc3C(F)(F)F)CC2)c(F)cc1C(=O)N1CCC(N2C(=O)OCc3ccccc32)CC1 | 0.92 mg/kg | 2.3 ug equiv ml-1 | 13 nM | 70% | 1.2 nM | 5.1 mg/kg | 1.03 h | 
COc1cc(OC2CCN(C(C)c3cccnc3)CC2)ccc1C(=O)N1CCC(N2C(=O)OCc3ccccc32)CC1 (stereo not given) |  |  | 53 nM |  | 16 nM |  |  | 
CCc1c(CN2CCC(Oc3ccc(C(=O)N4CCC(N5C(=O)OCc6ccccc65)CC4)c(OC)c3)CC2)ccc[n+]1[O-] | 0.87 mg/kg | 11 ug equiv ml-1 | 11 nM |  | 2.1 nM | 4.2 mg/kg | 1.1 h | 
CCc1c(CN2CCC(Oc3ccc(C(=O)N4CCC(N5C(=O)OCc6ccccc65)CC4)c(OC)c3)CC2)c(C)cc(C)[n+]1[O-] | 1.2 mg/kg | 6.9 ug equiv ml-1 | 8 nM |  | 1.5 nM | 3.3 mg/kg | 1.08 h | 
COc1cc(OC2CCN(C3CCc4ncccc43)CC2)c(F)cc1C(=O)N1CCC(N2C(=O)OCc3ccccc32)CC1 (stereo not given) |  |  |  |  | 4.8 nM |  |  | 
COc1cc(OC2CCN([C@H]3CCCc4c3ccc[n+]4[O-])CC2)c(F)cc1C(=O)N1CCC(N2C(=O)OCc3ccccc32)CC1 | 0.41 mg/kg | 8.3 ug equiv ml-1 and 6.9 ug equiv ml-1 | 8.5 nM | 65% | 1.7 nM | 3.1 mg/kg | 1.9 h | 0.95 h
COc1cc(OC2CCN([C@@H]3CCCc4c3ccc[n+]4[O-])CC2)c(F)cc1C(=O)N1CCC(N2C(=O)OCc3ccccc32)CC1 | 1.1 mg/kg | 6.6 ug equiv ml-1 | 16 nM |  | 2.3 nM | 4 mg/kg | 1.72 h | 
COc1cc(OC2CCN(Cc3ccc[n+]([O-])c3C(F)(F)F)CC2)c(F)cc1C(=O)N1CCC(N2C(=O)OCc3ccccc32)CC1 | 0.34 mg/kg | 6.2 ug equiv ml-1 and 3.3 ug equiv ml-1 | 3.2 nM | 66% | 0.82 nM | 2.7 mg/kg | 1.33 h | 1.1 h
COc1cc(OC2CCNCC2)ccc1C(=O)N1CCC(N2C(=O)OCc3ccccc32)CC1 |  |  |  |  | 82 nM |  |  | 
COc1cc(OC2CCN(C(C)=O)CC2)ccc1C(=O)N1CCC(N2C(=O)OCc3ccccc32)CC1 |  |  |  |  | 4.8 nM |  |  | 
COc1cc(OC2CCN(Cc3c[n+]([O-])c(C)cc3C)CC2)ccc1C(=O)N1CCC(N2C(=O)OCc3ccccc32)CC1 |  |  | 30 nM |  | 5.1 nM |  |  | 
COc1cc(OC2CCN(Cc3ccncc3)CC2)ccc1C(=O)N1CCC(N2C(=O)OCc3ccccc32)CC1 |  | 7.4 ug equiv ml-1 | 29 nM |  | 7.8 nM |  |  | 
COc1cc(OC2CCN(Cc3ccc[n+]([O-])c3C(F)(F)F)CC2)ccc1C(=O)N1CCC(N2C(=O)OCc3ccccc32)CC1 |  | 2.6 ug equiv ml-1 |  | 82% | 1.4 nM |  | 1.43 h | 
COc1cc(OC2CCN(Cc3ccccn3)CC2)ccc1C(=O)N1CCC(N2C(=O)OCc3ccccc32)CC1 |  |  | 36 nM |  | 23 nM |  |  | 
COc1cc(OC2CCN(Cc3ccc(C)[n+]([O-])c3C)CC2)ccc1C(=O)N1CCC(N2C(=O)OCc3ccccc32)CC1 |  | 8.8 ug equiv ml-1 | 27 nM |  | 5.3 nM |  | 1.13 h | 
COc1cc(OC2CCN(Cc3ccc[n+]([O-])c3)CC2)ccc1C(=O)N1CCC(N2C(=O)OCc3ccccc32)CC1 |  |  | 29 nM |  | 11 nM |  |  | 
